≈ marks a conversion by molar mass, not a printed value.

The values below come from ChEMBL document CHEMBL1208755, “5-Nitro-2-furoic acid hydrazones: design, synthesis and in vitro antimycobacterial evaluation against log and starved phase cultures” (Bioorg Med Chem Lett, 2010).

A short description of data set [1]: Antimicrobial activity aagainst Mycobacterium sp. Mc2 in log phase assessed as inhibition of growth. The format is functional. The procedure, abridged: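 Agar dilution along the lines of NCCLS guidance, run in duplicate on log-phase cultures. MIC is the lowest compound concentration that gives complete inhibition of bacterial growth.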
A short description of data set [2]: Antimicrobial activity aagainst Mycobacterium sp. Mc2 in presence of acetate. The format is functional.
Data set [3] has as its system Mycobacterium tuberculosis. The data set is described as follows: Antimicrobial activity aagainst Mycobacterium tuberculosis ATCC 14468 in log phase by agar dilution method. The format is functional. The procedure, abridged:
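M. tuberculosis log-phase cultures were tested by agar dilution following NCCLS-type guidance, in duplicate. MIC was taken as the lowest concentration giving complete inhibition of bacterial growth.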
A general note: In agar dilution, organisms are placed on agar that contains the substance at set levels.

Data set [4] concerns the target T1, Isocitrate lyase (Mycobacterium tuberculosis) (UniProt P9WKK7).
T1 sequence (whole entry): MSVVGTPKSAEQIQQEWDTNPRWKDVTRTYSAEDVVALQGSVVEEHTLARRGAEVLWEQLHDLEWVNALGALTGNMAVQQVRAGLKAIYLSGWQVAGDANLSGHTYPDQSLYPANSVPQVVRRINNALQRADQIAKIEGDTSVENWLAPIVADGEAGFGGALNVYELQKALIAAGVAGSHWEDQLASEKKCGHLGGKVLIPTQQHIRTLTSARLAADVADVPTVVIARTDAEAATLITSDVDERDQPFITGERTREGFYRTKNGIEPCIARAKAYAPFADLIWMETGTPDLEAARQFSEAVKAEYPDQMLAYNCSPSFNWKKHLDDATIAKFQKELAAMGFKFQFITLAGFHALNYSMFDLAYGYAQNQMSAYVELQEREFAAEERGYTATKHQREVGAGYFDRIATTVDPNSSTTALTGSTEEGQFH
The data set is described as follows: Percent inhibition of Mycobacterium tuberculosis isocitrate lyase (ICL) at 10 uM. The procedure, abridged:
(§1)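 Isocitrate lyase activity was measured at 37 °C with phenylhydrazine present, reading glyoxylate-phenylhydrazone formation at 324 nm. Percent inhibition was determined at a single concentration.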

The test system of data set [5] is Mycobacterium tuberculosis. The data set is described as follows: Antimicrobial activity aagainst Mycobacterium tuberculosis ATCC 14468 in starved phase by agar dilution method. Format: functional. In a few lines:
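Six-week nutrient-starved M. tuberculosis cells were tested by agar dilution in duplicate, following a literature procedure. MIC was taken as the lowest concentration giving complete inhibition of growth.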

Data set [6] can be described thus: Cytotoxicity against african green monkey Vero cells after 72 hrs by MTT assay. Format: cell-based. The following applies: chlorocebus sabaeus. (Tetrazolium dyes change colour on reduction, which living cells bring about.)
The target of data set [7] is T1, Isocitrate lyase (Mycobacterium tuberculosis). The data set is described as follows: Percent inhibition of Mycobacterium tuberculosis isocitrate lyase (ICL) at 100 uM. The procedure, abridged: as §1

Usually MIC stands for the least concentration at which growth counts as inhibited. Take `O=C(N/N=C/c1c(Cl)cccc1Cl)c1ccc([N+](=O)[O-])o1`: the MIC in data set [1] came to 76.2 µM (≈ 25 µg/mL); in data set [2] it was 38.1 µM; in data set [3] it was 19 µM (≈ 6.25 µg/mL).
By inhibition is commonly meant how much of the control response was suppressed. The CC50 is the concentration that lowers cell viability or growth by half. In the case of `C/C(=N\NC(=O)c1ccc([N+](=O)[O-])o1)c1ccccc1`, the minimum inhibitory concentration (MIC) was 45.7 µM (≈ 12.5 µg/mL) in data set [1], 45.7 µM (≈ 12.5 µg/mL) in data set [5], 45.7 µM in data set [2] and 11.4 µM (≈ 3.13 µg/mL) in data set [3]. The inhibition in data set [4] is 34.9%. The CC50 at 72 h in data set [6] was greater than 229 µM.
On to `C/C(=N\NC(=O)c1ccc([N+](=O)[O-])o1)c1ccc(C)cc1`, for which the MIC came out at 43.5 µM (≈ 12.5 µg/mL) in data set [1], 43.5 µM (≈ 12.5 µg/mL) in data set [5], 43.5 µM in data set [2] and 10.9 µM (≈ 3.13 µg/mL) in data set [3]. The compound further displayed an inhibition in data set [4] of 32.5%. Further, the half-maximal cytotoxic concentration (CC50) at 72 h in data set [6] is greater than 218 µM.
As for `C/C(=N\NC(=O)c1ccc([N+](=O)[O-])o1)c1ccc(F)cc1`, the MIC came to 21.5 µM (≈ 6.25 µg/mL) in data set [1], 21.5 µM (≈ 6.25 µg/mL) in data set [5], 42.9 µM in data set [2] and 5.35 µM (≈ 1.56 µg/mL) in data set [3]. In addition, the inhibition in data set [4] turned out to be 28.1%. For the same compound, it took 215 µM to reach half-maximal cytotoxicity in data set [6] (CC50 at 72 h).
For `O=C(N/N=C/c1ccc(Br)cc1)c1ccc([N+](=O)[O-])o1`, the results for the MIC in data set [1], in data set [2] and in data set [3] were 73.9 µM (≈ 25 µg/mL), 37 µM and 18.5 µM (≈ 6.25 µg/mL), respectively.
Turning to `O=C(N/N=C/c1ccccc1)c1ccc([N+](=O)[O-])o1`, the MIC in data set [1] came to 192 µM (≈ 49.8 µg/mL); in data set [2] it was 48.2 µM; in data set [3], 48.2 µM (≈ 12.5 µg/mL).
As to `C/C(=N\NC(=O)c1ccc([N+](=O)[O-])o1)c1ccc([N+](=O)[O-])cc1`, the MIC was 19.6 µM (≈ 6.25 µg/mL) in data set [1], 19.6 µM (≈ 6.25 µg/mL) in data set [5], 19.6 µM in data set [2] and 9.84 µM (≈ 3.13 µg/mL) in data set [3]. The same compound returned an inhibition in data set [4] of 48.9%. Besides, the CC50 at 72 h in data set [6] was greater than 197 µM.
Consider `COc1cc(/C=N/NC(=O)c2ccc([N+](=O)[O-])o2)ccc1O`, for which the MIC was found to be 81.9 µM (≈ 25 µg/mL) in data set [1], 20.5 µM in data set [2] and 41 µM (≈ 12.5 µg/mL) in data set [3].
In the case of `O=C(N/N=C/c1ccc([N+](=O)[O-])o1)c1ccc([N+](=O)[O-])o1`, the minimum inhibitory concentration (MIC) is 0.68 µM (≈ 0.2 µg/mL) in data set [1], 10.6 µM (≈ 3.13 µg/mL) in data set [5], 5.3 µM in data set [2] and 2.65 µM (≈ 0.78 µg/mL) in data set [3]. Also, in data set [4], the inhibition was found to be 86.8%. Moreover, the midpoint of cytotoxicity in data set [6], the CC50 at 72 h, lay at 213 µM.
Consider `O=C(N/N=C/c1ccc([N+](=O)[O-])cc1)c1ccc([N+](=O)[O-])o1`, for which the values for the MIC in data set [1], in data set [2] and in data set [3] were 82.2 µM (≈ 25 µg/mL), 20.6 µM and 20.6 µM (≈ 6.25 µg/mL), respectively.
Regarding `O=C(N/N=C/c1ccc(O)cc1)c1ccc([N+](=O)[O-])o1`, the minimal inhibitory concentration (MIC) was greater than 45.4 µM in data set [1], 45.4 µM in data set [2] and greater than 45.4 µM in data set [3].
With `O=C(N/N=C/c1ccc(F)cc1)c1ccc([N+](=O)[O-])o1`, the results for the MIC in data set [1], in data set [2] and in data set [3] were 90.2 µM (≈ 25 µg/mL), 45.1 µM and 22.5 µM (≈ 6.25 µg/mL), respectively.
On to `Cc1ccc(/C=N/NC(=O)c2ccc([N+](=O)[O-])o2)cc1`, for which the MIC worked out at 45.7 µM (≈ 12.5 µg/mL) in data set [1], 91.5 µM (≈ 25 µg/mL) in data set [5], 22.9 µM in data set [2] and 11.4 µM (≈ 3.13 µg/mL) in data set [3]. This compound yielded an inhibition in data set [4] of 19.8%. This compound registered a CC50 at 72 h in data set [6] greater than 229 µM.
Take `O=C(N/N=C/c1ccc(Cl)cc1)c1ccc([N+](=O)[O-])o1`: the MIC came to 42.6 µM (≈ 12.5 µg/mL) in data set [1], 10.7 µM in data set [2] and 21.3 µM (≈ 6.25 µg/mL) in data set [3].
On to `CO[C@H]1/C=C/O[C@@]2(C)Oc3c(C)c(O)c4c(O)c(c(/C=N/N5CCN(C)CC5)c(O)c4c3C2=O)NC(=O)/C(C)=C\C=C\[C@H](C)[C@H](O)[C@@H](C)[C@@H](O)[C@@H](C)[C@H](OC(C)=O)[C@@H]1C` [RIFAMPIN], for which the MIC is 1.89 µM (≈ 1.56 µg/mL) in data set [1], greater than 15.2 µM in data set [5], greater than 15.2 µM in data set [2] and 0.48 µM (≈ 0.395 µg/mL) in data set [3]. This compound registered a CC50 at 72 h in data set [6] greater than 75.9 µM.
`O=C(O)CC[N+](=O)[O-]`: in data set [7], the inhibition amounted to 63.2%.
Take `C/C(=N\NC(=O)c1ccc([N+](=O)[O-])o1)c1ccc(Br)cc1`: the MIC in data set [1] was determined as 17.8 µM (≈ 6.25 µg/mL); in data set [5], 17.8 µM (≈ 6.25 µg/mL); in data set [2], 4.43 µM; in data set [3], 8.88 µM (≈ 3.13 µg/mL). In data set [4], this compound displayed an inhibition of 73.1%. This compound displayed a cytotoxic concentration (CC50) at 72 h in data set [6] greater than 178 µM.
`C/C(=N\NC(=O)c1ccc([N+](=O)[O-])o1)c1ccccc1O`: the MIC in data set [1], in data set [2] and in data set [3] was greater than 43.2 µM each time.
Turning to `O=C(N/N=C/c1ccco1)c1ccc([N+](=O)[O-])o1`, the MIC in data set [1] amounted to 50.2 µM (≈ 12.5 µg/mL); in data set [2], 25.1 µM; in data set [3] it was 25.1 µM (≈ 6.25 µg/mL).
On to `O=C(N/N=C/c1ccccc1C(F)(F)F)c1ccc([N+](=O)[O-])o1`, for which the MIC came out at 4.76 µM (≈ 1.56 µg/mL) in data set [1], 19.1 µM (≈ 6.25 µg/mL) in data set [5], 9.56 µM in data set [2] and 4.76 µM (≈ 1.56 µg/mL) in data set [3]. The same compound gave an inhibition in data set [4] of 30.1%. Also, in data set [6], the CC50 at 72 h was greater than 191 µM.
In the case of `COc1ccc(/C=N/NC(=O)c2ccc([N+](=O)[O-])o2)cc1`, the values for the MIC in data set [1], in data set [2] and in data set [3] were 43.2 µM (≈ 12.5 µg/mL), 21.6 µM and 21.6 µM (≈ 6.25 µg/mL), respectively.
In the case of `O=C(N/N=C/c1cccc(Br)c1)c1ccc([N+](=O)[O-])o1`, the minimal inhibitory concentration (MIC) in data set [1] was 37 µM (≈ 12.5 µg/mL); in data set [2], 37 µM; in data set [3] it was 18.5 µM (≈ 6.25 µg/mL).
For the compound `O=C(N/N=C/c1ccccc1[N+](=O)[O-])c1ccc([N+](=O)[O-])o1`, the MIC in data set [1] came to 10.3 µM (≈ 3.13 µg/mL); in data set [5], 41.1 µM (≈ 12.5 µg/mL); in data set [2], 10.3 µM; in data set [3], 10.3 µM (≈ 3.13 µg/mL). The compound further gave an inhibition in data set [4] of 46.8%. The compound further came in with a CC50 at 72 h in data set [6] of 206 µM.
In the case of `NNC(=O)c1ccncc1` [ISONIAZID], the minimum inhibitory concentration (MIC) is 45.6 µM (≈ 6.25 µg/mL) in data set [1], greater than 91.1 µM in data set [5], greater than 91.1 µM in data set [2] and 0.72 µM (≈ 0.0987 µg/mL) in data set [3]. The CC50 at 72 h in data set [6] was greater than 456 µM.
